Activity calls are given as the source filed them. The rule behind the calls is not given here.
Columns and labels:
Mus musculus [1] = assay: Central nervous system depressant activity in CF albino mouse assessed as inhibition of spontaneous motor activity at 500 mg/kg, po measured within 15 mins relative to control; format: functional; conditions: for inhibition in vivo at 500 mg/kg: 0.25 h
How it was run: (§1)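 Male CF mice got 500 mg/kg orally as a 0.2% agar suspension. Scoring was at peak drug effect on a 0-4+ scale. Scores were judged together from percentage inhibition of spontaneous motor activity, a ptotic index based on percentage eye closure, and the degree of sedation.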

Mus musculus [2] = assay: Anticonvulsant activity in po dosed CF albino mouse assessed as protection against electroshock-induced seizure; format: functional
How it was run: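 Male CF mice were dosed orally, with the vehicle for po dosing being a 0.2% agar suspension. Protection against electroshock-induced seizures was examined at 500 mg/kg po. Activity is reported as ED50 in mg/kg po.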

Mus musculus [3] = assay: Antidepressant activity in CF albino mouse assessed as potentiation of dopa-induced response at 25 mg/kg, po relative to control; format: functional
How it was run: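 Male CF mice received 25 mg/kg orally in 0.2% agar suspension. The read-out was potentiation of the Dopa response. Results were graded on a plus-scale.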

Mus musculus [4] = assay: Antidepressant activity in CF albino mouse assessed as inhibition of reserpine-induced hypothermia at 25 mg/kg, po relative to control; format: functional
How it was run: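 Oral dosing was 25 mg/kg in 0.2% agar suspension to male CF mice. Antagonism of reserpine-induced hypothermia was measured and graded on a plus-scale.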

Mus musculus [5] = assay: Central nervous system depressant activity in CF albino mouse assessed as eye closure rate at 500 mg/kg, po relative to control; format: functional; how it was run: as §1
Mus musculus [6] = assay: Central nervous system depressant activity in CF albino mouse assessed as induction of sedation without arousability at 500 mg/kg, po; format: functional, organism-based; parameters: dose 500 mg/kg; how it was run: as §1
Mus musculus [7] = assay: Central nervous system depressant activity in CF albino mouse assessed as induction of sedation at 25 mg/kg, po; format: functional, organism-based; parameters: dose 25 mg/kg
Mus musculus [8] = assay: Toxicity in CF albino mouse assessed as tremor at 500 mg/kg, po; format: organism-based; parameters: dose 500 mg/kg, route oral; conditions: in vivo
Mus musculus [9] = assay: Toxicity in CF albino mouse assessed as mild convulsion at 500 mg/kg, po; format: organism-based; parameters: dose 500 mg/kg, route oral; conditions: in vivo
Mus musculus [10] = assay: Central nervous system depressant activity in CF albino mouse assessed as induction of sedation at 500 mg/kg, po; format: functional, organism-based; parameters: dose 500 mg/kg; how it was run: as §1
Mus musculus [11] = assay: Central nervous system depressant activity in CF albino mouse assessed as induction of sedation with arousability at 500 mg/kg, po; format: functional, organism-based; parameters: dose 500 mg/kg; how it was run: as §1
Mus musculus [12] = assay: Toxicity in CF albino mouse at 500 mg/kg, po; format: organism-based; parameters: dose 500 mg/kg, route oral; conditions: in vivo
Mus musculus [13] = assay: Central nervous system depressant activity in po dosed CF albino mouse assessed as induction of sedation; format: functional, organism-based

Row | Structure (SMILES) | inhibition (Mus musculus [1]) | ED50 (Mus musculus [2]) | Activity (Mus musculus [3]) [%] | inhibition in vivo at 25 mg/kg (Mus musculus [4]) [%] | inhibition in vivo at 500 mg/kg (Mus musculus [1]) [%] | Activity (Mus musculus [5]) [%] | Activity (Mus musculus [6]) | Activity (Mus musculus [7]) | Activity (Mus musculus [8]) | Activity (Mus musculus [9]) | Activity (Mus musculus [10]) | Activity (Mus musculus [11]) | inhibition (Mus musculus [4]) | Activity (Mus musculus [12]) | Activity (Mus musculus [13])
1 | CCN(CC)CCN1N=C(c2cc(OC)c(OC)c(OC)c2)CC2=C1CC(C)(C)CC2=O.[O-][Cl+3]([O-])([O-])O | inactive | inactive | 26 | 51 | – | – | – | – | – | – | – | – | – | – | –
2 | CCN(CC)CCN1N=C(c2ccc(F)cc2)CC2=C1CC(C)(C)CC2=O | – | 150 mg/kg | 51 | 26 | 51 | 75 | inactive | Active | Toxic | Toxic | – | – | – | – | –
3 | CCN(CC)CCN1N=C(c2ccc(Br)cc2)CC2=C1CC(C)(C)CC2=O | – | 100 mg/kg | 26 | 26 | 26 | 50 | – | – | Toxic | Toxic | Active | – | – | – | –
4 | CC1=NNC2=C(C1)C(=O)CC(C)(C)C2 | inactive | inactive | 51 | 0 | – | – | – | – | – | – | – | – | – | – | –
5 | CN(C)CCN1N=C(c2ccc(Br)cc2)CC2=C1CC(C)(C)CC2=O.[O-][Cl+3]([O-])([O-])O | – | 100 mg/kg | 51 | – | 51 | 75 | – | – | – | – | – | Active | inactive | – | –
6 | CCN(CC)CCN1N=C(c2ccccc2)CC2=C1CC(C)(C)CC2=O.[O-][Cl+3]([O-])([O-])O | – | 225 mg/kg | 51 | 26 | 26 | 50 | – | – | Toxic | Toxic | Active | – | – | – | –
7 | CC1(C)CC(=O)c2cc(-c3ccccc3)nnc2C1 | – | 500 mg/kg | 26 | 26 | 1 | 25 | – | – | Toxic | Toxic | inactive | – | – | – | –
8 | CN(C)CCN/N=C1/CC(C)(C)CC2=C1CC(c1ccccc1)=NN2CCN(C)C | inactive | inactive | – | – | – | – | – | – | – | – | – | – | – | – | –
9 | CC1(C)CC(=O)C2=C(C1)N(CCN1CCNCC1)N=C(c1ccc(F)cc1)C2.Cc1ccc(S(=O)(=O)O)cc1.O | inactive | inactive | 51 | 26 | – | – | – | – | – | – | – | – | – | – | –
10 | CC1(C)CC(=O)C(CC(=O)c2ccccc2)=C(NNc2ccncc2)C1 | – | inactive | 51 | 76 | 1 | 25 | – | – | – | – | inactive | – | – | – | –
11 | CC1(C)CC(=O)C2=C(C1)N(c1ccccc1)N=C(c1ccccc1)C2 | inactive | inactive | 0 | 26 | – | – | – | – | – | – | – | – | – | – | –
12 | CC1(C)CC(=O)C(CC(=O)c2ccccc2)=C(NNC(=N)N)C1 | – | inactive | 51 | 76 | 1 | 25 | – | – | – | – | inactive | – | – | – | –
13 | CCN(CC)CCN1N=C(c2ccc(OC)cc2)CC2=C1CC(C)(C)CC2=O.[O-][Cl+3]([O-])([O-])O | – | 300 mg/kg | 26 | 0 | 1 | 25 | – | – | – | – | inactive | – | – | – | –
14 | CC1(C)CC(=O)C2=C(C1)N(CCN1CCNCC1)N=C(c1ccc(Br)cc1)C2.Cl.O | – | inactive | 0 | 26 | 26 | 50 | – | – | – | – | Active | – | – | – | –
15 | CC1(C)CC(=O)C2=C(C1)NN=C(c1ccccc1)C2 | inactive | inactive | 26 | 26 | – | – | – | – | – | – | – | – | – | – | –
16 | CC1(C)CC(=O)C2=C(C1)N(C(N)=O)N=C(c1ccccc1)C2 | inactive | inactive | 51 | 26 | – | – | – | – | – | – | – | – | – | – | –
17 | CN1N=C(c2ccccc2)CC2=C1CC(C)(C)CC2=O | inactive | inactive | 26 | 51 | – | – | – | – | – | – | – | – | – | – | –
18 | CCN(CC)CCn1nc(C)c(=O)c2c1CC(C)(C)CC2=O | inactive | inactive | 26 | 51 | – | – | – | – | – | – | – | – | – | – | –
19 | CC1(C)CC(=O)C(CC(=O)c2ccccc2)=C(NNC(=O)c2ccncc2)C1 | – | inactive | 51 | 51 | 1 | 25 | – | – | – | – | inactive | – | – | – | –
20 | CCN(CC)CCN1N=C(c2ccccc2)CC2=C1CCCC2=O.[O-][Cl+3]([O-])([O-])O | inactive | 200 mg/kg | 51 | 26 | – | – | – | – | – | – | – | – | – | Toxic | –
21 | CN(C)CCN1N=C(c2ccccc2)CC2=C1CC(C)(C)CC2=O.[O-][Cl+3]([O-])([O-])O | – | 500 mg/kg | 51 | 26 | 51 | 75 | inactive | – | Toxic | Toxic | – | – | – | – | Dose-dependent effect
22 | CN(C)CCCN1N=C(c2ccccc2)CC2=C1CC(C)(C)CC2=O.O.[O-][Cl+3]([O-])([O-])O | – | 500 mg/kg | 51 | 26 | 1 | 25 | – | – | – | – | inactive | – | – | – | –
23 | CCN(CC)CCN1N=C(c2ccccc2)C(C)C2=C1CC(C)(C)CC2=O.[O-][Cl+3]([O-])([O-])O (centres undefined) | – | 400 mg/kg | 26 | 0 | 1 | 25 | – | – | Toxic | Toxic | inactive | – | – | – | –
24 | CC1(C)CC(=O)C2=C(C1)N(CCO)N=C(c1ccccc1)C2.Cc1ccc(S(=O)(=O)O)cc1 | – | inactive | 51 | 26 | 1 | 25 | – | – | – | – | inactive | – | – | – | –
25 | CN(C)CCN1N=C(c2ccc(F)cc2)CC2=C1CC(C)(C)CC2=O.O.O=C(O)C(=O)O | inactive | inactive | 26 | 26 | – | – | – | – | Toxic | Toxic | – | – | – | – | –
26 | CCOC(=O)NNC1=C(CC(=O)c2ccccc2)C(=O)CC(C)(C)C1 | – | inactive | 26 | 51 | 1 | 25 | – | – | – | – | inactive | – | – | – | –

From ChEMBL document CHEMBL3272220, “Central nervous system active 5-oxo-1,4,5,6,7,8-hexahydrocinnolines” (J Med Chem, 1976)
